Reference: ChEMBL document CHEMBL4184124, “Progress in antischistosomal N,N'-diaryl urea SAR” (Bioorg Med Chem Lett, 2018)
In brackets after ≈: the same amount, converted by molar mass. Activity calls are given as the source filed them. No cut-off for these calls is given here.

Legend:
[1] = Kinetic solubility of the compound in phosphate buffer at pH 6.5 by nephelometric method; format: physicochemical; conditions: read-out: Kinetic_solubility
In short: (§1)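 DMSO stocks spiked into pH 6.5 phosphate buffer or 0.01 M HCl (approx. pH 2.0); nephelometry gave a solubility concentration range.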

[2] = Intrinsic clearance in mouse liver microsomes assessed per mg protein after 60 mins in presence of NADPH generating system; format: ADME, microsome; conditions: 1 h
[3] = Intrinsic clearance in human liver microsomes assessed per mg protein after 60 mins in presence of NADPH generating system; format: ADME, microsome; conditions: 1 h
[4] = Octanol-[…] partition coefficient, log D of the compound at pH 7.4 by RP-HPLC method
[5] = Kinetic solubility of the compound in 0.01M HCl at pH 2 by nephelometric method; format: physicochemical; conditions: read-out: Kinetic_solubility; in short: as §1
[6] = Half-life in Swiss mouse at 100 mg/kg, po administered as single dose via gavage by LC-MS analysis; format: ADME, organism-based; conditions: in vivo
In short: (§2)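 Single 100 mg/kg oral dose given to non-infected male Swiss outbred mice; plasma sampled over 48 h post-dose; n=2 mice per time point, mean values. AUC taken to last measured concentration.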

Schistosoma mansoni [7] = assay: Antischistosomal activity against Schistosoma mansoni cercariae infected in NMRI mouse assessed as reduction in worm burden at 100 mg/kg, po administered as single dose via gavage measured after 21 days relative to control; format: functional; parameters: scale not given: the % may be the effect or the level left
In short: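 Infected mice given a single 100 mg/kg oral dose; efficacy read as worm burden reduction (%).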

[8] = Cmax in Swiss mouse at 100 mg/kg, po administered as single dose via gavage by LC-MS analysis; format: ADME, organism-based; parameters: dose 100 mg/kg, route oral; conditions: in vivo; in short: as §2
HFF = assay: Cytotoxicity against HFF; format: cell-based; conditions: Homo sapiens
[9] = AUC (0 to last) in Swiss mouse at 100 mg/kg, po administered as single dose via gavage by LC-MS analysis; format: ADME, organism-based; parameters: dose 100 mg/kg, time 0 - last, route oral; conditions: in vivo; in short: as §2
HEK293 = assay: Cytotoxicity against HEK293 cells; format: cell-based; conditions: Homo sapiens
U2OS = assay: Cytotoxicity against human U2OS cells; format: cell-based
Schistosoma mansoni [10] = assay: Antischistosomal activity against newly transformed stage of Schistosoma mansoni measured after 72 hrs by microscopic analysis; format: functional, organism-based
In short: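 Newly transformed schistosomula were first screened at 10 µM; compounds that killed them were then run as a concentration titration to derive IC50 values.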

Schistosoma mansoni [11] = assay: Antischistosomal activity against newly transformed stage of Schistosoma mansoni assessed as parasite death at 10 uM; format: functional, organism-based
In short: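 Newly transformed schistosomula exposed at 10 µM as a screen for killing; active compounds then titrated to give IC50.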

[12] = Plasma concentration in Swiss mouse at 100 mg/kg, po administered as single dose via gavage measured up to 48 hrs by LC-MS analysis; format: ADME, organism-based; in short: as §2
Schistosoma mansoni [13] = assay: Antischistosomal activity against adult stage of Schistosoma mansoni measured after 72 hrs by microscopic analysis; format: functional, organism-based
[14] = Cytotoxicity against human HC04 cells; format: cell-based
[15] = Tmax in Swiss mouse at 100 mg/kg, po administered as single dose via gavage by LC-MS analysis; format: ADME, organism-based; conditions: in vivo; in short: as §2

| SMILES | solubility kinetic [1] | CLH [2] | CLH [3] | chromatographic logD [4] | solubility kinetic [5] | half-life [6] | Activity (Schistosoma mansoni [7]) | Cmax [8] | IC50 (HFF) | AUC(0-t) [9] | IC50 (HEK293) | IC50 (U2OS) | IC50 (Schistosoma mansoni [10]) | Activity (Schistosoma mansoni [11]) | concentration at 48 h [12] | IC50 (Schistosoma mansoni [13]) | IC50 [14] | Tmax [15] |
| --- | --- | --- | --- | --- | --- | --- | --- | --- | --- | --- | --- | --- | --- | --- | --- | --- | --- | --- |
| O=C(Nc1ccncc1)Nc1ccncc1 | 12.5 to 25 µg/mL (≈ 58.3 to 117 µM) | 188 µL/min/mg | < 7 µL/min/mg | 1.3 | > 100 µg/mL |  |  |  |  |  |  |  |  |  |  |  |  |  |
| NC(=O)c1ccc(NC(=O)Nc2ccc(F)c(C(F)(F)F)c2)cc1 | 6.3 to 12.5 µg/mL (≈ 18.5 to 36.6 µM) | 22 µL/min/mg | 28 µL/min/mg | 2.7 | 6.3 to 12.5 µg/mL (≈ 18.5 to 36.6 µM) |  |  |  |  |  |  |  |  |  |  |  |  |  |
| O=C(Nc1ccc2c(c1)OC(F)(F)O2)Nc1ccc2c(c1)OC(F)(F)O2 | < 1.6 µg/mL | 12 µL/min/mg | < 7 µL/min/mg | 4.4 | < 1.6 µg/mL | 13 h | 0% | 25 µM | 79 µM | 679 µM·h | > 100 µM | > 100 µM | 0.26 µM | Active | > 5 µM | 0.49 µM | > 100 µM |  |
| N#Cc1ccc(NC(=O)Nc2ccc(F)c(C(F)(F)F)c2)cc1 | < 1.6 µg/mL | 12 µL/min/mg | < 7 µL/min/mg | 3.8 | < 1.6 µg/mL | 2.7 h | 37% | 31 µM | 60 µM | 216 µM·h | > 100 µM | > 100 µM | 1.6 µM | Active |  | 0.94 µM | > 100 µM | 4 h |
| O=C(Nc1ccncc1)Nc1ccc(F)c(C(F)(F)F)c1 | 6.3 to 12.5 µg/mL (≈ 21.1 to 41.8 µM) | 37 µL/min/mg | 12 µL/min/mg | 3.2 | 6.3 to 12.5 µg/mL (≈ 21.1 to 41.8 µM) |  |  |  |  |  |  |  | 5.6 µM | Active |  | > 10 µM |  |  |
| O=C(Nc1cnccn1)Nc1cnccn1 | 6.3 to 12.5 µg/mL (≈ 29.1 to 57.8 µM) | 157 µL/min/mg | 18 µL/min/mg | 0.8 | 6.3 to 12.5 µg/mL (≈ 29.1 to 57.8 µM) |  |  |  |  |  |  |  |  |  |  |  |  |  |
| O=C(Nc1ccc2c(c1)OC(F)(F)O2)Nc1ccc(F)c(C(F)(F)F)c1 | < 1.6 µg/mL | < 7 µL/min/mg | < 7 µL/min/mg | 4.5 | < 1.6 µg/mL |  | 0% | 27 µM | 67 µM | 989 µM·h | > 100 µM | > 100 µM | 0.21 µM | Active | > 5 µM | 0.49 µM | > 100 µM |  |
| Cc1cc(NC(=O)Nc2ccc(F)c(C(F)(F)F)c2)on1 | 6.3 to 12.5 µg/mL (≈ 20.8 to 41.2 µM) | 108 µL/min/mg | 73 µL/min/mg | 3.2 | 12.5 to 25 µg/mL (≈ 41.2 to 82.4 µM) |  |  |  |  |  |  |  |  |  |  |  |  |  |
| N#Cc1ccc(NC(=O)Nc2ccnc(C(F)(F)F)c2)cc1 | 1.6 to 3.1 µg/mL (≈ 5.22 to 10.1 µM) | < 7 µL/min/mg | < 7 µL/min/mg | 3 | 1.6 to 3.1 µg/mL (≈ 5.22 to 10.1 µM) | 2.3 h | 1.6% | 20 µM | > 100 µM | 175 µM·h | > 100 µM | > 100 µM | 1.9 µM | Active |  | 3.3 µM | > 100 µM | 2 h |
| O=C(Nc1ccnc(C(F)(F)F)c1)Nc1ccc2c(c1)OC(F)(F)O2 | 3.1 to 6.3 µg/mL (≈ 8.58 to 17.4 µM) | 16 µL/min/mg | < 7 µL/min/mg | 3.7 | 3.1 to 6.3 µg/mL (≈ 8.58 to 17.4 µM) |  | 2.1% | 55 µM | 80 µM | 2270 µM·h | > 100 µM | > 100 µM | 1.3 µM | Active | > 5 µM | 0.75 µM | > 100 µM |  |

Now from value to molecule, other results behind:

| solubility kinetic [1] | CLH [2] | CLH [3] | chromatographic logD [4] | solubility kinetic [5] | SMILES | half-life [6] | Activity (Schistosoma mansoni [7]) | Cmax [8] | IC50 (HFF) | AUC(0-t) [9] | IC50 (HEK293) | IC50 (U2OS) | IC50 (Schistosoma mansoni [10]) | Activity (Schistosoma mansoni [11]) | concentration at 48 h [12] | IC50 (Schistosoma mansoni [13]) | IC50 [14] | Tmax [15] |
| --- | --- | --- | --- | --- | --- | --- | --- | --- | --- | --- | --- | --- | --- | --- | --- | --- | --- | --- |
| 1.6 to 3.1 µg/mL (≈ 4.69 to 9.08 µM) | 69 µL/min/mg | 81 µL/min/mg | 3.3 | 1.6 to 3.1 µg/mL (≈ 4.69 to 9.08 µM) | NC(=O)c1ccccc1NC(=O)Nc1ccc(F)c(C(F)(F)F)c1 |  |  |  |  |  |  |  |  |  |  |  |  |  |
| 12.5 to 25 µg/mL (≈ 36.5 to 73 µM) | < 7 µL/min/mg | < 7 µL/min/mg | 1.5 | < 1.6 µg/mL | O=C(Nc1ccc(C(=O)O)cc1)Nc1ccc(F)c(C(F)(F)F)c1 |  |  |  |  |  |  |  |  |  |  |  |  |  |
| 12.5 to 25 µg/mL (≈ 36.5 to 73 µM) | < 7 µL/min/mg | < 7 µL/min/mg | 1.6 | 1.6 to 3.1 µg/mL (≈ 4.67 to 9.06 µM) | O=C(Nc1cccc(C(=O)O)c1)Nc1ccc(F)c(C(F)(F)F)c1 |  |  |  |  |  |  |  |  |  |  |  |  |  |
| < 1.6 µg/mL | 160 µL/min/mg | 210 µL/min/mg | 3 | 1.6 to 3.1 µg/mL (≈ 5.33 to 10.3 µM) | O=C(Nc1ccc(F)c(C(F)(F)F)c1)Nc1cnccn1 |  |  |  |  |  |  |  |  |  |  |  |  |  |
| 12.5 to 25 µg/mL (≈ 41.8 to 83.5 µM) | 154 µL/min/mg | 13 µL/min/mg | 3 | 50 to 100 µg/mL (≈ 167 to 334 µM) | O=C(Nc1cccnc1)Nc1ccc(F)c(C(F)(F)F)c1 |  |  |  |  |  |  |  |  |  |  |  |  |  |
| < 1.6 µg/mL | 14 µL/min/mg | 16 µL/min/mg | 3.6 | < 1.6 µg/mL | CC(=O)c1ccc(NC(=O)Nc2ccc(F)c(C(F)(F)F)c2)cc1 |  |  |  |  |  |  |  |  |  |  |  |  |  |
| < 1.6 µg/mL | 705 µL/min/mg | 188 µL/min/mg | 3.7 | 1.6 to 3.1 µg/mL (≈ 5.35 to 10.4 µM) | O=C(Nc1ccc(F)c(C(F)(F)F)c1)Nc1ccccn1 |  |  |  |  |  |  |  |  |  |  |  |  |  |
